Reference: ChEMBL document CHEMBL1932980, “Structure-activity relationships of 2-amino-3-aroyl-4-[(4-arylpiperazin-1-yl)methyl]thiophenes. Part 2: Probing the influence of diverse substituents at the phenyl of the arylpiperazine moiety on allosteric enhancer activity at the A₁ adenosine receptor” (Bioorg Med Chem, 2012)

What was measured:
[1] = target: T1, Adenosine receptor A1 (Homo sapiens) (UniProt P30542); assay: Allosteric enhancer activity at recombinant human A1 adenosine receptor expressed in CHO cells assessed as change in forskolin-induced cAMP production at 1 uM after 6 mins by radioimmunoassay; format: functional, cell-based
T1 sequence (whole entry): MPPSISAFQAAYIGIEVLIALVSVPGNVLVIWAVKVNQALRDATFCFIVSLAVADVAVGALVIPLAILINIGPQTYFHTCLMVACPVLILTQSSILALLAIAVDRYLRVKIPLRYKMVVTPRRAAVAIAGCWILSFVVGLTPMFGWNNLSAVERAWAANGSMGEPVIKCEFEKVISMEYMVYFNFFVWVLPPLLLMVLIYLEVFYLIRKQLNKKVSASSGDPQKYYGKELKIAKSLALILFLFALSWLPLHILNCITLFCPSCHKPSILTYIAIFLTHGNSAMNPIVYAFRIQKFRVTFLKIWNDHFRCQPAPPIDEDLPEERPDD
Procedure, shortened: (§1)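 hA1CHO cells (about 8000 fmol/mg protein) thawed from low-passage stocks, grown in Ham's F-12 with 10% FBS and G-418, then plated 48 h. Test compound at 0.01, 0.1, 1 or 10 µM with CPA (0.05–0.1 nM) for 6 min at 36 °C. Stopped with HCl (final 50 mM). cAMP in acidified extracts measured by radioimmunoassay. Reference enhancer run in each experiment. Four experiments per concentration.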

[2] = target: T1, Adenosine receptor A1 (Homo sapiens); assay: Allosteric enhancer activity at recombinant human A1 adenosine receptor expressed in CHO cells assessed as change in forskolin-induced cAMP production at 0.1 uM after 6 mins by radioimmunoassay; format: functional, cell-based; procedure, shortened: as §1
[3] = target: T1, Adenosine receptor A1 (Homo sapiens); assay: Allosteric enhancer activity at recombinant human A1 adenosine receptor expressed in CHO cells assessed as change in forskolin-induced cAMP production at 10 uM after 6 mins by radioimmunoassay; format: functional, cell-based; procedure, shortened: as §1
[4] = target: T1, Adenosine receptor A1 (Homo sapiens); assay: Binding affinity to recombinant human A1 adenosine receptor allosteric site expressed in CHO cells assessed as [3H]DPCPX Bmax shift at 10 uM after 90 mins relative to control; format: cell-based
Procedure, shortened: (§2)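 Saturation binding of [3H]DPCPX (0.05–20 nM) to hA1CHO membranes, run in triplicate, 90 min at 25 °C, in 50 mM Tris–HCl pH 7.4, with or without test compound at final 10 µM. Nonspecific binding taken with 1 µM DPCPX. KD and Bmax fitted by LIGAND. Shift is the fold of Bmax increase over control.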

[5] = target: T1, Adenosine receptor A1 (Homo sapiens); assay: Binding affinity to recombinant human A1 adenosine receptor allosteric site expressed in CHO cells assessed as potentiation of CCPA-induced [3H]DPCPX displacement at 10 uM after 90 mins relative to control; format: cell-based
Procedure, shortened: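 Competition of CCPA (0.01 nM–1 µM) against 1 nM [3H]DPCPX on hA1CHO membranes, run in triplicate, 90 min at 25 °C, in 50 mM Tris–HCl pH 7.4, with or without test compound at 10 µM. Nonspecific binding taken with 1 µM DPCPX. Ki by Cheng–Prusoff. Shift = Ki(CCPA)/Ki(CCPA + 10 µM compound).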

[6] = target: T1, Adenosine receptor A1 (Homo sapiens); assay: Allosteric enhancer activity at recombinant human A1 adenosine receptor expressed in CHO cells assessed as change in forskolin-induced cAMP production at 0.01 uM after 6 mins by radioimmunoassay; format: functional, cell-based; procedure, shortened: as §1
[7] = target: T1, Adenosine receptor A1 (Homo sapiens); assay: Binding affinity to recombinant human A1 adenosine receptor allosteric site expressed in CHO cells assessed as [3H]CCPA Bmax shift at 10 uM after 90 mins relative to control; format: cell-based
Procedure, shortened: as §2, with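 “[3H]CCPA” for “[3H]DPCPX”, “membranes. Membranes pretreated with adenosine deaminase 3 UI/mL for 30 min at 37 °C. Run” for “membranes, run”, “R-PIA.” for “DPCPX. KD and”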

[8] = target: T1, Adenosine receptor A1 (Homo sapiens); assay: Displacement of [3H]DPCPX from recombinant human A1 adenosine receptor expressed in CHO cells at 10 uM after 120 mins by scintillation counting; format: cell-based
Procedure, shortened: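 Membranes from hA1CHO cells incubated with 1 nM [3H]DPCPX in 50 mM Tris–HCl pH 7.4 at 25 °C for 120 min. Compound added from a 100-fold DMSO stock, so 1% DMSO final, also present in controls. Bound ligand separated on GF/B filters and counted by scintillation. Result given as % of control specific binding.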

[9] = target: T2, Adenosine receptor A3 (Homo sapiens) (UniProt P0DMS8); assay: Displacement of [3H]MRE3008F20 from recombinant human A3 adenosine receptor expressed in CHO cells at 10 uM after 120 mins by scintillation counting; format: cell-based
T2 sequence (whole entry): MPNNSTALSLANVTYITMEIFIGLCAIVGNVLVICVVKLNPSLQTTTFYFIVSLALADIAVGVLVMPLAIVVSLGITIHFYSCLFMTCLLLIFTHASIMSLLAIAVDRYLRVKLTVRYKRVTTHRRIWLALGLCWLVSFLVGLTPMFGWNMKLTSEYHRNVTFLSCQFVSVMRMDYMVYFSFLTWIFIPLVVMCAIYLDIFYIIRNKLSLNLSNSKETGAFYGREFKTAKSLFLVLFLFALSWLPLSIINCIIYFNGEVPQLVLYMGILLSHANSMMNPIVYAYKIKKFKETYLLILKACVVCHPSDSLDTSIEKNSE
Procedure, shortened: (§3)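 Membranes from hA3CHO cells incubated with 2 nM [3H]MRE 3008F20 in 50 mM Tris–HCl, 10 mM MgCl2, 1 mM EDTA, pH 7.4 at 4 °C for 120 min. Compound added from a 100-fold DMSO stock, 1% DMSO final, also in controls. Separated by GF/B filtration and counted by scintillation. Result given as % of control specific binding.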

[10] = target: Adenosine receptor A2a (Homo sapiens) (UniProt P29274); assay: Displacement of [3H]ZM241385 from recombinant human A2A adenosine receptor expressed in CHO cells at 10 uM after 60 mins by scintillation counting; format: cell-based
Procedure, shortened: as §3, with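 “hA2ACHO” for “hA3CHO”, “1” for “2”, “[3H]ZM 241385” for “[3H]MRE 3008F20”, “MgCl2,” for “MgCl2, 1 mM EDTA,”, “60” for “120”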

Sequence of Adenosine receptor A2a (Homo sapiens) (P29274 whole entry): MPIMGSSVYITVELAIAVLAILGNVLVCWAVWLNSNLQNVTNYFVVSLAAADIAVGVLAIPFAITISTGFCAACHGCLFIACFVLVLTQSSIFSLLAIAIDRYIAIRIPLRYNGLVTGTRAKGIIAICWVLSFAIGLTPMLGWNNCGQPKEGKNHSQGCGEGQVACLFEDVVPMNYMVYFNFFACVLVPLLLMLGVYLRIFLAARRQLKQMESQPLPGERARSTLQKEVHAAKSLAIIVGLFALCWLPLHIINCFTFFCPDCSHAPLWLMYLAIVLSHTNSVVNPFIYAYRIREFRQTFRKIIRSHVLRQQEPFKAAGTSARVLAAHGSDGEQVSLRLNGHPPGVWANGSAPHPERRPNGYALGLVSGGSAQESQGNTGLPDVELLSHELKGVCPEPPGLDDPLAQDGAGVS

Activity [1] | Activity [2] | Activity [3] | fold change (FC) [4] | fold change (FC) [5] | Activity [6] | fold change (FC) [7] | inhibition [8] | inhibition [9] | inhibition [10] | SMILES
-59% | -20% | -77% | 1 | 3.7 | -3.1% | 4.4 | 0% | 1% | 0% | Nc1scc(CN2CCN(c3cccc(Cl)c3)CC2)c1C(=O)c1ccc(Cl)cc1
-34% | -3.9% | -82% | 0.9 | 3.1 | 2.2% | 3.7 | 0% | 1% | 0% | Nc1scc(CN2CCN(Cc3ccc(F)cc3)CC2)c1C(=O)c1ccc(Cl)cc1
-65% | -23% | -80% | 1.1 | 5 | -12% | 6.3 | 1% | 4% | 1% | Nc1scc(CN2CCN(c3c(F)cccc3F)CC2)c1C(=O)c1ccc(Cl)cc1
-42% | -6.2% | -62% | 0.9 | 2.8 | 13% | 3.2 | 0% | 1% | 0% | Nc1scc(CN2CCN(c3cc(Cl)ccc3Cl)CC2)c1C(=O)c1ccc(Cl)cc1
-2.7% | 3.4% | -23% | 0.9 | 1.4 | 3.2% | 1.3 | 0% | 0% | 0% | Nc1scc(CN2CCN(c3cccnc3)CC2)c1C(=O)c1ccc(Cl)cc1
3.7% | 13% | -25% | 0.9 | 1.2 | 2.9% | 1.1 | 0% | 0% | 0% | Nc1scc(CN2CCN(C3CCCCCC3)CC2)c1C(=O)c1ccc(Cl)cc1
-57% | 3.2% | -77% | 1 | 3.5 | 1% | 4.2 | 2% | 0% | 1% | Nc1scc(CN2CCN(c3cccc(Cl)c3Cl)CC2)c1C(=O)c1ccc(Cl)cc1
-59% | -13% | -80% | 1 | 3.8 | 3.1% | 4.7 | 1% | 2% | 0% | Nc1scc(CN2CCN(c3cc(F)ccc3F)CC2)c1C(=O)c1ccc(Cl)cc1
-39% | -7.5% | -60% | 1 | 3.6 | 0% | 4.4 | 0% | 0% | 0% | Nc1scc(CN2CCN(c3ccccc3C(F)(F)F)CC2)c1C(=O)c1ccc(Cl)cc1
7.3% | 3.6% | -7.4% | 0.9 | 1.2 | -1% | 1.1 | 0% | 0% | 0% | CC(C)N1CCN(Cc2csc(N)c2C(=O)c2ccc(Cl)cc2)CC1
